From ChEMBL document CHEMBL1148952, “A new ene-triyne antibiotic from the fungus Baeospora myosura” (2004)
≈ marks a conversion by molar mass, not a printed value. Calls of active or inactive are those of the source. No cut-off for these calls is given here.

How the values were obtained:
Klebsiella pneumoniae = experiment: Antimicrobial activity against Klebsiella pneumoniae after 20 hrs; format: functional
In short: (§1)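 Broth MIC in cation-adjusted Mueller-Hinton broth. Inoculum 10^5 cfu/mL, incubated 35 °C for 20 h. Test material was held as a DMSO stock, with concentration set by UV absorbance at 325 nm of a MeOH dilution (ε = 2 × 10^4 M-1 cm-1).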

Staphylococcus aureus [1] = experiment: Antimicrobial activity against methicillin-sensitive Staphylococcus aureus after 20 hrs; format: functional
In short: (§2)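 Broth MIC determination in cation-adjusted Mueller-Hinton broth, inoculum 10^5 cfu/mL, incubated 35 °C for 20 h.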

Pseudomonas aeruginosa = experiment: Antimicrobial activity against Pseudomonas aeruginosa after 20 hrs; format: functional; in short: as §1
Streptococcus pneumoniae [2] = experiment: Antimicrobial activity against penicillin-resistant Streptococcus pneumoniae after 20 hrs; format: functional
In short: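 Broth MIC determination in cation-adjusted Mueller-Hinton broth supplemented with 2.5% lysed horse blood, inoculum 10^5 cfu/mL, incubated 35 °C for 20 h.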

Staphylococcus aureus [3] = experiment: Antimicrobial activity against methicillin-sensitive Staphylococcus aureus after 20 hrs in presence of 50% serum; format: functional
Enterococcus faecium = experiment: Antimicrobial activity against vancomycin-resistant Enterococcus faecium after 20 hrs; format: functional; in short: as §2
Enterococcus faecalis = experiment: Antimicrobial activity against vancomycin-sensitive Enterococcus faecalis after 20 hrs; format: functional; in short: as §1
Priestia megaterium = experiment: Antimicrobial activity against Bacillus megaterium after 20 hrs; format: functional; in short: as §1
[4] = tested on: coagulase-negative Staphylococcus; experiment: Antimicrobial activity against methicillin-resistant coagulase negative Staphylococcus after 20 hrs
Streptococcus pyogenes = experiment: Antimicrobial activity against Streptococcus pyogenes after 20 hrs; format: functional
Candida albicans = experiment: Antimicrobial activity against Candida albicans after 24 hrs; format: functional
In short: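 Yeast MIC in RPMI 1640. Inoculum 10^3 cfu/mL, incubated 35 °C for 24 h. Compound supplied from a DMSO stock quantified by UV absorbance at 325 nm.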

Haemophilus influenzae = experiment: Antimicrobial activity against Haemophilus influenzae after 20 hrs; format: functional
In short: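 Haemophilus Test medium broth MIC. Inoculum 10^5 cfu/mL, incubated 35 °C for 20 h. Compound supplied from a DMSO stock quantified by UV absorbance at 325 nm.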

Streptococcus pneumoniae [5] = experiment: Antimicrobial activity against Streptococcus pneumoniae after 20 hrs; format: functional
In short: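 MIC by broth dilution in cation-adjusted Mueller-Hinton broth with 2.5% lysed horse blood. Inoculum 10^5 cfu/mL, 35 °C for 20 h. DMSO stock quantified by UV absorbance at 325 nm.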

Staphylococcus aureus [6] = experiment: Antimicrobial activity against methicillin-resistant Staphylococcus aureus after 20 hrs; format: functional; in short: as §2
Escherichia coli = experiment: Antimicrobial activity against Escherichia coli after 20 hrs; format: functional; in short: as §1
Staphylococcus aureus [7] = experiment: Antimicrobial activity against methicillin-resistant coagulase negative Staphylococcus aureus after 20 hrs; format: functional; in short: as §2

SMILES | MIC (Klebsiella pneumoniae) | MIC (Staphylococcus aureus [1]) | MIC (Pseudomonas aeruginosa) | MIC (Streptococcus pneumoniae [2]) | MIC (Staphylococcus aureus [3]) | MIC (Enterococcus faecium) | MIC (Enterococcus faecalis) | MIC (Priestia megaterium) | MIC [4] | MIC (Streptococcus pyogenes) | MIC (Candida albicans) | MIC (Haemophilus influenzae) | MIC (Streptococcus pneumoniae [5]) | MIC (Staphylococcus aureus [6]) | MIC (Escherichia coli) | Activity (Staphylococcus aureus [1]) | Activity (Staphylococcus aureus [7]) | Activity (Staphylococcus aureus [3]) | Activity (Staphylococcus aureus [6])
C#CC#CC#C/C=C/C(=O)Nc1ccc(C(=O)O)cc1 | > 32 µg/mL | 0.0005 µg/mL (≈ 0.0019 µM) | > 32 µg/mL | 16 µg/mL (≈ 60.8 µM) | 16 µg/mL | 0.015 µg/mL (≈ 0.057 µM) | 0.12 µg/mL (≈ 0.456 µM) | 4 µg/mL (≈ 15.2 µM) | 0.0005 µg/mL (≈ 0.0019 µM) | 0.008 µg/mL (≈ 0.0304 µM) | > 32 µg/mL | 0.5 µg/mL (≈ 1.9 µM) | 8 µg/mL (≈ 30.4 µM) | 0.001 µg/mL (≈ 0.0038 µM) | 32 µg/mL (≈ 122 µM) |  |  |  | 
CC(=O)Nc1ccc(C(=O)O)cc1 |  |  |  |  |  |  |  |  |  |  |  |  |  |  |  | inactive | inactive | inactive | inactive
CCCCCCCCC(=O)Nc1ccc(C(=O)O)cc1 |  |  |  |  |  |  |  |  |  |  |  |  |  |  |  | inactive | inactive | inactive | inactive
